The source made the active and inactive calls. The calls are words filed in the database; no cut-off is given here.
Legend:
[1] = Dissociation constant, pKa of the compound; type: physicochemical
[2] = target: T1, Plasma membrane ATPase 1 (Saccharomyces cerevisiae (strain ATCC 204508 / S288c) (Baker's yeast)) (UniProt P05030); assay: Inhibition of Saccharomyces cerevisiae H+ ATPase pma1 isoform assessed as reduction in ATP hydrolysis rate at 10 uM measured upto 150 sec by measuring […] ATPase activity by spectrophotometry method
T1 sequence (whole entry): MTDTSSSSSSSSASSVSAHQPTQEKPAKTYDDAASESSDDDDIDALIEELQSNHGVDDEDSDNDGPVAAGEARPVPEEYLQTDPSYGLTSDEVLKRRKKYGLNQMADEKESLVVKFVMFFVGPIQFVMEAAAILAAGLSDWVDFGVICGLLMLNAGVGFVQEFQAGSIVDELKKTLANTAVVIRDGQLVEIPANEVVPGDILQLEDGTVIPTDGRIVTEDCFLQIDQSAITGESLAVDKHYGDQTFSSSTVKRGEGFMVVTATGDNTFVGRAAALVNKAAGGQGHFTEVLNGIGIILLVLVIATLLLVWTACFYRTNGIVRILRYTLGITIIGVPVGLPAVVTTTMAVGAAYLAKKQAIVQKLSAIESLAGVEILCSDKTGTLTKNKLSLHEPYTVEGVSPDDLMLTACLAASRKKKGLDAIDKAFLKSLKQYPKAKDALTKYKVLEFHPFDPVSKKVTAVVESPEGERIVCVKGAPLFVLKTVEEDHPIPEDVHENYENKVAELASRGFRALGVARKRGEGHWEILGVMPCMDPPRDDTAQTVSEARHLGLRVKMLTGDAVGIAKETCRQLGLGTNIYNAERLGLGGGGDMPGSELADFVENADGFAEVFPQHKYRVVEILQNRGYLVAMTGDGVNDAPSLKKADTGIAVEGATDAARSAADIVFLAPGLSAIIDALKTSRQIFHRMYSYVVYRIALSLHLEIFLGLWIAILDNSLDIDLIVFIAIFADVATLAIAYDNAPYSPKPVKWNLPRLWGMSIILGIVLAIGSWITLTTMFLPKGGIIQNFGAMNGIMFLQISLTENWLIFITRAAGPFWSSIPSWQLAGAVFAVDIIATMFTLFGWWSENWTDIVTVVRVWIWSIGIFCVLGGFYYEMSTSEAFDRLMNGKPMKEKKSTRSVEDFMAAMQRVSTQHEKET
Summary of the method: (§1)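 S. cerevisiae plasma membranes containing H⁺-ATPase added to start the reaction in pH 7 buffer with 5 mM ATP. Compound added at the indicated times, final DMSO 1.1%. Initial ATP hydrolysis rate read spectrophotometrically by NADH-coupled assay with phosphoenolpyruvate regenerating ATP.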

[3] = system: Candida albicans; assay: Fungicidal activity against Candida albicans SC5314 assessed as cell death at 5 to 10 uM measured upto 24 hrs by time-kill assay; type: functional, organism-based; conditions: dose 5-10 µM
Summary of the method: (§2)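 Time-kill assay: C. albicans or C. glabrata cells at 1×10^5 CFU/ml incubated with compound at 5 or 10 μM. DMSO final concentration 1%. Viability followed over time.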

[4] = system: Nakaseomyces glabratus; assay: Fungicidal against wild type Candida glabrata ATCC 90030 assessed as cell death at 5 to 10 uM measured upto 24 hrs by time-kill assay; type: functional, organism-based; conditions: dose 5-10 µM; summary of the method: as §2
[5] = target: T1, Plasma membrane ATPase 1 (Saccharomyces cerevisiae (strain ATCC 204508 / S288c) (Baker's yeast)); assay: Inhibition of Saccharomyces cerevisiae H+ ATPase pma1 isoform assessed as reduction in ATP hydrolysis rate at 50 uM measured upto 150 sec by measuring […] ATPase activity by spectrophotometry method; summary of the method: as §1
[6] = target: T1, Plasma membrane ATPase 1 (Saccharomyces cerevisiae (strain ATCC 204508 / S288c) (Baker's yeast)); assay: Inhibition of Saccharomyces cerevisiae H+ ATPase pma1 isoform assessed as reduction in ATP hydrolysis rate at 100 uM measured upto 150 sec by measuring […] ATPase activity by spectrophotometry method; summary of the method: as §1

pKa [1] | SMILES | further results
2.7 | OC(Cn1cncn1)Cn1c2ccc(Cl)cc2c2cc(Cl)ccc21 (stereo not given) | –
9.2 | CCC(C)NCC(O)Cn1c2ccc(Cl)cc2c2cc(Cl)ccc21 (stereo not given) | inhibition [2]: Active; Activity [3]: Active; Activity [4]: Active
6.6 | OC(CN1CCOCC1)Cn1c2ccc(Cl)cc2c2cc(Cl)ccc21 (stereo not given) | inhibition [5]: Active
7.6 | CN1CCN(CC(O)Cn2c3ccc(Cl)cc3c3cc(Cl)ccc32)CC1 (stereo not given) | –
7.1 | OC(Cn1ccnc1)Cn1c2ccc(Cl)cc2c2cc(Cl)ccc21 (stereo not given) | inhibition [6]: Active
